Active and inactive are the calls of the source. No cut-off for these calls is given here.

Test [1] can be described thus: Inhibition of recombinant mouse N-terminal FLAG-tagged Notch1 (1704 to 2531 residues) expressed in human LS174T cells assessed as reduction in doxycycline-induced NICD expression after 12 hrs by Bright-Glo luciferase reporter gene assay. In kind it is cell-based. The essentials:
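LS174T Notch cells seeded 2 × 10^4 cells/well, 12 h at 37 °C. Dox 50 ng/mL for 12 h, then Dox-free medium with samples for 12 h at 37 °C in 0.1% DMSO. Luciferase read with Bright-Glo. Viability measured in parallel by fluorometric microculture cytotoxicity assay. SD, n = 3.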

For test [2], the target named is Neurogenic locus notch homolog protein 1 (Homo sapiens) (UniProt P46531). Kind of test: Inhibition of doxycycline-induced recombinant mouse N-terminal FLAG-tagged Notch1 (1704 to 2531 residues) activation expressed in human LS174T cells assessed as reduction in Hes1 level at 0.1 to 1 uM after 12 hrs by Western blot analysis. The format is cell-based. The essentials:
(§1)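 LS174T Notch cells (Tet-On LS174T, N-terminally FLAG-tagged mouse Notch1(1704-2531), stable 12×RBP-J luciferase reporter) seeded 1 × 10^6 cells per 6 cm dish for 12 h at 37 °C. Dox 50 ng/mL for 12 h, then fresh medium with compound for 12 h. Whole-cell lysates, SDS-PAGE, PVDF, ECL detection. Anti-Flag used for the Notch1 fragment; β-actin internal control.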

Test [3] has the same target. Kind of test: Inhibition of doxycycline-induced recombinant mouse N-terminal FLAG-tagged Notch1 (1704 to 2531 residues) activation expressed in human LS174T cells assessed as reduction in Hes5 level at 0.1 to 1 uM after 12 hrs by Western blot analysis. In kind it is cell-based. The essentials:
as §1

Test [4] has as its target Neurogenic locus notch homolog protein 1 (Mus musculus) (UniProt Q01705). The test is described as follows: Inhibition of recombinant mouse Notch1-RAMIC expressed in MEB5 cells assessed as reduction in doxycycline-induced NICD expression at 10 uM after 12 hrs by Western blot analysis. The format is cell-based. The essentials: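 Dissociated MEB5 cells were seeded at 2 × 10^6 cells/well in 6 cm dishes coated with poly-L-lysine and fibronectin/laminin. After 12 h in proliferation medium, cells were washed with serum-free NeuroCult basal medium and treated in differentiation medium with 10 μM for 12 h. Whole-cell lysates were run on SDS-PAGE and immunoblotted for NICD, with ECL detection.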

Test [5] has the same target. Kind of test: Inhibition of recombinant mouse Notch1-RAMIC expressed in MEB5 cells harboring TP1 assessed as luciferase activity at 10 uM after 12 hrs by Dual-Glo luciferase assay (reference value: 0.258). The format is cell-based.
Test [6] relates to MEB5. The test is described as follows: Induction of neuronal differentiation in mouse MEB5 cells assessed as number of neurons at 10 uM after 4 days by Tuj1 staining based immunofluorescence analysis (reference value: 13.3 %). The format is functional. The essentials:
(§2)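 MEB5 mouse neurospheres were chemically dissociated and seeded at 2 × 10^6 cells/well on coverslips coated with poly-L-lysine and fibronectin/laminin. After 12 h in proliferation medium, cells were washed with NeuroCult basal medium and treated for 4 days in differentiation medium. They were then fixed in 4% paraformaldehyde and immunostained for Tuj-1 (neurons) and GFAP (astrocytes), with TO-PRO-3 nuclear counterstain. Confocal imaging used four fields per well and three wells per condition, covering over 4000 cells and 670 neurites per sample.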

Test [7] relates to MEB5. Kind of test: Induction of neuronal differentiation in mouse MEB5 cells assessed as neurite length at 10 uM after 4 days by Tuj1 staining based immunofluorescence analysis (reference value: 14.3 micrometer). In kind it is functional. The essentials:
as §2

Test [8] concerns MEB5. Kind of test: Induction of neuronal differentiation in mouse MEB5 cells assessed as increase in neurite extension length at 10 uM after 4 days by Tuj1 staining based immunofluorescence analysis relative to control. In kind it is functional. The essentials: as §2
Test [9] has as its system MEB5. Kind of test: Induction of neuronal differentiation in mouse MEB5 cells assessed as reduction in astrocytes at 10 uM after 4 days by GFAP staining based immunofluorescence analysis. In kind it is functional, cell-based. The essentials: as §2
The target in test [10] is Gamma-secretase (Homo sapiens) (UniProt Q96BI3+Q9NZ42+Q8WW43+P49768+Q92542+P49810). Kind of test: Effect on gamma-secretase activity in human LS174T cells harboring mouse N-terminal FLAG-tagged Notch1 (1704 to 2531 residues) after 12 hrs by Western blot analysis. In kind it is cell-based.
The subject of the next test is LS174T. The test is described as follows: Effect on Notch1 (1704 to 2531 residues) expression in human LS174T cells at 0.001 to 10 uM after 12 hrs by Western blot analysis. The format is functional, cell-based. The essentials: as §1
The test system of test [11] is MEB5. The test is described as follows: Induction of neuronal differentiation in mouse MEB5 cells assessed as number of neurons at 1 uM after 4 days by Tuj1 staining based immunofluorescence analysis (reference value: 13.3 %). In kind it is functional.
Test [12] concerns MEB5. Kind of test: Induction of neuronal differentiation in mouse MEB5 cells assessed as neurite length at 1 uM after 4 days by Tuj1 staining based immunofluorescence analysis (reference value: 14.3 micrometer). In kind it is functional.
Test [13] deals with MEB5. The test is described as follows: Induction of neuronal differentiation in mouse MEB5 cells assessed as increase in neurite extension length at 1 uM after 4 days by Tuj1 staining based immunofluorescence analysis relative to control. The format is functional.
Test [14] addresses Neurogenic locus notch homolog protein 1 (Mus musculus) (UniProt Q01705). Kind of test: Inhibition of Notch1 in mouse MEB5 cells assessed as reduction in NICD expression at 1 uM after 24 hrs by Western blot analysis. The format is cell-based. The essentials: (§3)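 MEB5 mouse neural stem cells dissociated and seeded on poly-L-lysine and fibronectin/laminin-coated 6 cm dishes in proliferation medium for 12 h. Washed with NeuroCult basal medium, then compound given in differentiation medium for 24 h. Lysates analysed by Western blot (SDS-PAGE, PVDF, ECL); γ-secretase antibody sampler kit used for γ-secretase components.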

The target is the same in test [15]. The test is described as follows: Inhibition of Notch1 in mouse MEB5 cells assessed as reduction in Hes1 expression at 1 uM after 24 hrs by Western blot analysis. In kind it is cell-based. The essentials:
as §3

For test [16] the target is unchanged. Kind of test: Inhibition of Notch1 in mouse MEB5 cells assessed as reduction in Hes5 expression at 1 uM after 24 hrs by Western blot analysis. The format is cell-based. The essentials:
as §3

Test [17] concerns MEB5. The test is described as follows: Effect on gamma-secretase activity in mouse MEB5 cells assessed as nicastrin expression at 1 uM after 24 hrs by Western blot analysis. In kind it is cell-based. The essentials:
as §3

The subject of test [18] is MEB5. The test is described as follows: Effect on gamma-secretase activity in mouse MEB5 cells assessed as PS1 expression at 1 uM after 24 hrs by Western blot analysis. The format is cell-based. The essentials: as §3
Test [19] deals with MEB5. The test is described as follows: Effect on gamma-secretase activity in mouse MEB5 cells assessed as PS2 expression at 1 uM after 24 hrs by Western blot analysis. In kind it is cell-based. The essentials: as §3
Test [20] relates to MEB5. Kind of test: Effect on gamma-secretase activity in mouse MEB5 cells assessed as PEN2 expression at 1 uM after 24 hrs by Western blot analysis. In kind it is cell-based. The essentials: as §3
Test [21] has as its target Neurogenic locus notch homolog protein 1 (Mus musculus) (UniProt Q01705). The test is described as follows: Inhibition of Notch1 in mouse MEB5 cells assessed as reduction in NICD expression at 1 uM after 24 hrs in presence of proteasome inhibitor MG132 by Western blot analysis. In kind it is cell-based.
Test [22] concerns MEB5. The test is described as follows: Inhibition of Wnt signaling in mouse MEB5 cells assessed as reduction in beta-catenin level up to 1 uM after 12 to 24 hrs by Western blot analysis. The format is cell-based.
For test [23], the system named is MEB5. The test is described as follows: Induction of neuronal differentiation in mouse MEB5 cells assessed as reduction in astrocytes at 1 uM after 4 days by GFAP staining based immunofluorescence analysis. In kind it is functional, cell-based.

Sequence of Neurogenic locus notch homolog protein 1 (Homo sapiens) (P46531 whole entry, the tested form may be a part): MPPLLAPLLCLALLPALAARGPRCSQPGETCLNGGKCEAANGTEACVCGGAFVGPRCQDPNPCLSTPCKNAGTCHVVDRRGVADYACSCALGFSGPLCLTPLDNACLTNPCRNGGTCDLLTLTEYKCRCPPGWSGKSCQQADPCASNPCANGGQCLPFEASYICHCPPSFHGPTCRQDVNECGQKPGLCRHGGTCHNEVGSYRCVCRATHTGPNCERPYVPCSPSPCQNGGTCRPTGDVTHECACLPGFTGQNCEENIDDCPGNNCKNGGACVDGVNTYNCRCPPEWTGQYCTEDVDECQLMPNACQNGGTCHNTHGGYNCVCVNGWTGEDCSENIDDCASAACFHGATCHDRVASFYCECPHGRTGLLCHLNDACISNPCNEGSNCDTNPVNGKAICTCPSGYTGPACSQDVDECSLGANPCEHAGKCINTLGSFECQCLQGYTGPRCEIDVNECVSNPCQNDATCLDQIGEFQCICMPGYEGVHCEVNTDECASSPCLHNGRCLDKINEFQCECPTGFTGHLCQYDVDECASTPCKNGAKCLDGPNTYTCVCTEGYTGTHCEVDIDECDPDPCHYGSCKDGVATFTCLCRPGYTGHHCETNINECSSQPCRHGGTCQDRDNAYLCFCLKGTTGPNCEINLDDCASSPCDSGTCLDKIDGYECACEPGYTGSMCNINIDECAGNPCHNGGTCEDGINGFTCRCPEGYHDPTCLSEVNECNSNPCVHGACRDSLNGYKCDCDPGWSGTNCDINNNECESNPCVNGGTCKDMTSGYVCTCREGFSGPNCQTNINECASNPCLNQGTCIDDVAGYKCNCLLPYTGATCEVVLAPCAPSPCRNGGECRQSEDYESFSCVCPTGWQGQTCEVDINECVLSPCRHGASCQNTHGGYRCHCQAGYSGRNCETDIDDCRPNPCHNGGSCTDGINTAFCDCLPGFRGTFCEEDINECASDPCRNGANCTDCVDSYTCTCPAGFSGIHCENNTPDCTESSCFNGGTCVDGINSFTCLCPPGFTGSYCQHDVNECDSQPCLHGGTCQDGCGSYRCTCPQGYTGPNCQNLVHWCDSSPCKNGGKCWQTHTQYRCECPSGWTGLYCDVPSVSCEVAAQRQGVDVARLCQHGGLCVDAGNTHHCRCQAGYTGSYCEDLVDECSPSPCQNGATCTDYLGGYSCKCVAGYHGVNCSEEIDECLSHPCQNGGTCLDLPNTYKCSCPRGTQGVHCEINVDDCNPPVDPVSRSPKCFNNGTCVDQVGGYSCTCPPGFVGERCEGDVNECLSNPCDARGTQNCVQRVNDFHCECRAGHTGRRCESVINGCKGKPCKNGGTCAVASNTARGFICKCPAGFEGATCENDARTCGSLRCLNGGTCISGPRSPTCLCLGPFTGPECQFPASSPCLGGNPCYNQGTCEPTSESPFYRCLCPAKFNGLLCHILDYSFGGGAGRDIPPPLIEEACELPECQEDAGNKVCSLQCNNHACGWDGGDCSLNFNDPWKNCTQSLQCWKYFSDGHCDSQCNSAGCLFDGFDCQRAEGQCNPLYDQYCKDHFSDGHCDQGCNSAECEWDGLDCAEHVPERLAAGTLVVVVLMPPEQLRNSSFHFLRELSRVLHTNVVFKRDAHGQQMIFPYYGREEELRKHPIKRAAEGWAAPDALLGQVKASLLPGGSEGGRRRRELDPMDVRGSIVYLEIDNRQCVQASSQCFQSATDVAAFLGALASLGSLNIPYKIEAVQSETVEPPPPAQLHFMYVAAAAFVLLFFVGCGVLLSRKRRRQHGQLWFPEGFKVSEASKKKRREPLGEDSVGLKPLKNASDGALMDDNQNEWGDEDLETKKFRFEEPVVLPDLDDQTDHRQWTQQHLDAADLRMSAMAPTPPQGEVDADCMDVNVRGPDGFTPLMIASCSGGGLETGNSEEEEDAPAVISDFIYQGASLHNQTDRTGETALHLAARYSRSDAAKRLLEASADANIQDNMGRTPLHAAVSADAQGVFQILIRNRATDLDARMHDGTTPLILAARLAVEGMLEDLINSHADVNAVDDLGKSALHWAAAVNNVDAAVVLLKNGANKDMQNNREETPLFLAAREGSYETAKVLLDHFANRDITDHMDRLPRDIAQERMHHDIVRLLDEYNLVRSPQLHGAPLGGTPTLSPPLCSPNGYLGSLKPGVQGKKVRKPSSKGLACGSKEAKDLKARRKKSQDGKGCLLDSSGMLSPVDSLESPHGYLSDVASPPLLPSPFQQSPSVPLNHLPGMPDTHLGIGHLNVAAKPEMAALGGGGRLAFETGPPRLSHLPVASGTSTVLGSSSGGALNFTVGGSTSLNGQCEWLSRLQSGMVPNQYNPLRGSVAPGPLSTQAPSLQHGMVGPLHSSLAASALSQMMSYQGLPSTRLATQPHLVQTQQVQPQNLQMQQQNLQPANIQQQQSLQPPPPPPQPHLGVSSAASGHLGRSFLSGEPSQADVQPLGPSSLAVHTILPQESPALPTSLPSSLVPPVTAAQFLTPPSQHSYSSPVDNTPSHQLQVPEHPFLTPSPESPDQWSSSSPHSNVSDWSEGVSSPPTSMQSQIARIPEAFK
Sequence of Neurogenic locus notch homolog protein 1 (Mus musculus) (Q01705 whole entry): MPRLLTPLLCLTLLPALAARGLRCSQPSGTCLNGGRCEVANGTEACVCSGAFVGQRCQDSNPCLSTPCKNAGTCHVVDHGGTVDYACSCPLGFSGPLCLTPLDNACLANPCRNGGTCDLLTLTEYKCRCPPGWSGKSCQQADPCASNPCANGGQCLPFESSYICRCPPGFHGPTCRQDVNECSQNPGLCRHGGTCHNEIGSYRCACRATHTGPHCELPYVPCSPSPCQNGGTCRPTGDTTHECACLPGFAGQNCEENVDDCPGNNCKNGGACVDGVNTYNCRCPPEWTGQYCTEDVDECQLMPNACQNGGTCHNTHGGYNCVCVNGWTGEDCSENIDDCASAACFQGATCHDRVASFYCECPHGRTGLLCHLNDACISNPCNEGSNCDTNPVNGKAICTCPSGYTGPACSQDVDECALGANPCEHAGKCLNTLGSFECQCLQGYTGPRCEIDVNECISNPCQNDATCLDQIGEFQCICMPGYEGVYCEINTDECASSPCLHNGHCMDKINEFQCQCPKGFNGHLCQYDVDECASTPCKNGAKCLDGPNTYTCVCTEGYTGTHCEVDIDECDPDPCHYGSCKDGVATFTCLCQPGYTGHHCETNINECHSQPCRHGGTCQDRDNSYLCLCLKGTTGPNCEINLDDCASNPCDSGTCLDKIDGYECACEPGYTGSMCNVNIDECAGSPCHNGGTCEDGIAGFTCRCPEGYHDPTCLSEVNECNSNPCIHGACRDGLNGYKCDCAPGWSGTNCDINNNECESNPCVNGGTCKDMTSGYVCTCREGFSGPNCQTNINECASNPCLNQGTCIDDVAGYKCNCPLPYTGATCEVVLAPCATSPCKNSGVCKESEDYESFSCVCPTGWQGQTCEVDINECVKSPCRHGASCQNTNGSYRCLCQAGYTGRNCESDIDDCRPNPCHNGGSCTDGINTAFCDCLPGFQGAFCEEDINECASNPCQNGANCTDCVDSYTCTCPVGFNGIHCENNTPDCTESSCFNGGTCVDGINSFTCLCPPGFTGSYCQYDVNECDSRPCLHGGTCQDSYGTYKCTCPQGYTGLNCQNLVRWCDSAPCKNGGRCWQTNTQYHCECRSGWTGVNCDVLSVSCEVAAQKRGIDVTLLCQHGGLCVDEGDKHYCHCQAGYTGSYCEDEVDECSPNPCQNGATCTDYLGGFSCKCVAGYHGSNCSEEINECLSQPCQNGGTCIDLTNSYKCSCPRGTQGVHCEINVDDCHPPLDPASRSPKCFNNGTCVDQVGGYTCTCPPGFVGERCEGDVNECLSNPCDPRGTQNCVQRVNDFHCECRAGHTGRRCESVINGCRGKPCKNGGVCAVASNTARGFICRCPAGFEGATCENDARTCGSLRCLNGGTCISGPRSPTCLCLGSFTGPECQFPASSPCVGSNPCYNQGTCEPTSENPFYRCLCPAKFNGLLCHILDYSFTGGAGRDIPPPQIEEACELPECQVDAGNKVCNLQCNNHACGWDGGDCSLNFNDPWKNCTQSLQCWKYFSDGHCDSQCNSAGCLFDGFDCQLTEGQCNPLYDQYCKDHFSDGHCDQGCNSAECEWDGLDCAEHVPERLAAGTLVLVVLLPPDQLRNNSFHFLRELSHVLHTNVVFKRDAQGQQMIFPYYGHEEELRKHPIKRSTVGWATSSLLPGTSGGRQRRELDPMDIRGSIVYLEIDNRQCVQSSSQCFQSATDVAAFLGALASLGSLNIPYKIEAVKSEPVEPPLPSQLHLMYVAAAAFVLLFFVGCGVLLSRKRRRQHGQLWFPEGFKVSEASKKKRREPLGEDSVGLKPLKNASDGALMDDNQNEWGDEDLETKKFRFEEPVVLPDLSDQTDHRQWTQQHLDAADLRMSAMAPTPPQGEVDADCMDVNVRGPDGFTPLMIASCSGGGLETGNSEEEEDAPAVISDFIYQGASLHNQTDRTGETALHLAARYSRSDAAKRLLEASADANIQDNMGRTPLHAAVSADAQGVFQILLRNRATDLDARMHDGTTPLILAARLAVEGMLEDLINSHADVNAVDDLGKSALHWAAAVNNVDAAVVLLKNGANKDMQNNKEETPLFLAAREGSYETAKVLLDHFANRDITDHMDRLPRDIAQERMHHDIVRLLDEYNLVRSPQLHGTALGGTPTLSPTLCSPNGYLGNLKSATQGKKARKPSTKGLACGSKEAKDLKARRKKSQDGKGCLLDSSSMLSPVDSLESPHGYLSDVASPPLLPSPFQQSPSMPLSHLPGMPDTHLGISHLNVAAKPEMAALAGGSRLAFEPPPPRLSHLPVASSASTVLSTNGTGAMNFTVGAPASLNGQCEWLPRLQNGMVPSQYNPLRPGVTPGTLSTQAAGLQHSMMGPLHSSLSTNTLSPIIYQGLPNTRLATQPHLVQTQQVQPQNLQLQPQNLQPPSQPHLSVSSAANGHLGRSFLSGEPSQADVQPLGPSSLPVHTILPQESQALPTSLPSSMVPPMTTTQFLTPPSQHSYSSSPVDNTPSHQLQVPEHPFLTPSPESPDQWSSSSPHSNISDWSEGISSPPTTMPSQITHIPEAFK

As for `C[C@@H]1C[C@@]2(NC(=O)CS2)[C@]2(O)O[C@@H]3C[C@@]4(C=O)[C@@H](CC[C@@H]5[C@@H]4CC[C@]4(C)[C@@H](C6=CC(=O)OC6)CC[C@]54O)C[C@H]3O[C@@H]2O1`, in test [1], the inhibition result was “Dose-dependent effect”.

On to `C[C@@H]1C[C@@]2(NCCS2)[C@]2(O)O[C@@H]3C[C@@]4(C=O)[C@@H](CC[C@@H]5[C@@H]4CC[C@]4(C)[C@@H](C6=CC(=O)OC6)CC[C@]54O)C[C@H]3O[C@@H]2O1`, for which the inhibition entry in test [1] is “Dose-dependent effect”.

As to `C[C@H](NC(=O)Cc1cc(F)cc(F)c1)C(=O)N[C@H](C(=O)OC(C)(C)C)c1ccccc1`, the inhibition entry in test [2], in test [3] and in test [4] was “Active” each time. Also, the Activity turned out to be 0.004 in test [5], 19.7% in the test with MEB5 [6], 20.5 um in the test on MEB5 [7] and 43% in the test with MEB5 [8]. Also, in the test with MEB5 [9], the result was Active.

For `CC(=O)O[C@H]1C[C@@H](C)O[C@H]2O[C@@H]3C[C@@H]4CC[C@@H]5[C@H](CC[C@]6(C)[C@@H](C7=CC(=O)OC7)CC[C@]56O)[C@@]4(C=O)C[C@H]3O[C@]21O`, the inhibition entry in test [1] is “Dose-dependent effect”. In addition, in test [10], the outcome was inactive.

For the compound `COC(=O)[C@@]1(O)C[C@@H](C)O[C@H]1O[C@@H]1C[C@@H]2CC[C@@H]3[C@H](CC[C@]4(C)[C@@H](C5=CC(=O)OC5)[C@H](O)C[C@]34O)[C@@]2(C=O)C[C@H]1O`, the inhibition entry in test [1] is “Dose-dependent effect”.

Regarding `C[C@@H]1C[C@@]2(N=CCS2)[C@]2(O)O[C@@H]3C[C@@]4(C=O)[C@@H](CC[C@@H]5[C@@H]4CC[C@]4(C)[C@@H](C6=CC(=O)OC6)CC[C@]54O)C[C@H]3O[C@@H]2O1` [USCHARIN], the inhibition result in [1] is “Dose-dependent effect”. The inhibition entry in [2], in test [3], in [14], in [15] and in [16] was “Active” each time. Besides, the outcome (with LS174T; in test [10]; in the test with MEB5 [17]; with MEB5 [18]; in the test with MEB5 [19]; in the test with MEB5 [20]) was inactive. The Activity in the test on MEB5 [11] came to 20.8%; with MEB5 [12] it was 19.5 um; in the test with MEB5 [13] it was 36%. Besides, the inhibition entry (in test [21]; in the test with MEB5 [22]) was “inactive” throughout. Moreover, in the test with MEB5 [23], the result was Active.

Turning to `C[C@@H]1C[C@H](O)[C@]2(O)O[C@@H]3C[C@@]4(C=O)[C@@H](CC[C@@H]5[C@@H]4CC[C@]4(C)[C@@H](C6=CC(=O)OC6)CC[C@]54O)C[C@H]3O[C@@H]2O1`, the inhibition result in test [1] is “Dose-dependent effect”. The result in test [10] was inactive.

On to `C[C@@H]1C[C@@]2(N=CCS2)[C@]2(O)O[C@@H]3C[C@@]4(C=O)[C@@H](CC[C@@H]5[C@@H]4CC[C@]4(C)[C@@H](C6=CC(=O)OC6)[C@H](O)C[C@]54O)C[C@H]3O[C@@H]2O1`, for which the inhibition entry in test [1] was “Dose-dependent effect”.

For the compound `C[C@@H]1CC(=O)[C@]2(O)O[C@@H]3C[C@@]4(C=O)[C@@H](CC[C@@H]5[C@@H]4CC[C@]4(C)[C@@H](C6=CC(=O)OC6)CC[C@]54O)C[C@H]3O[C@@H]2O1`, the inhibition entry in test [1] was “Dose-dependent effect”.

These data come from ChEMBL document CHEMBL4130386, “Notch Inhibitors from Calotropis gigantea That Induce Neuronal Differentiation of Neural Stem Cells” (J Nat Prod, 2017).
